Measured values published in ChEMBL document CHEMBL5244263, “Studies on fragment-based design of allosteric inhibitors of human factor XIa” (Bioorg Med Chem, 2020).
Calls of active or inactive are those of the source. The rule behind the calls is not given here.

Tests used:
[1] = species: Homo sapiens; assay: Selectivity for inhibition of human FXIa over FVIIa (unknown origin)
[2] = Selectivity for inhibition of human FXIa over bovine trypsin
[3] = target: T1, Coagulation factor XI (Homo sapiens, UniProt P03951); assay: Inhibition of human FXIa using S-2366 as chromogenic substrate preincubated with enzyme for 10 mins followed by substrate addition by spectrophotometric analysis relative to control; parameters: concentration or dose not given beside the values
Procedure, shortened: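 hFXIa (0.765 nM final) preincubated with inhibitor or reference solution for 10 min at 37 °C in pH 7.4 buffer (50 mM Tris-HCl, 150 mM NaCl, 0.1% PEG8000, 0.02% Tween80). S-2366 (345 μM final) then added, and residual activity read on a microplate reader.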

[4] = target: T2, Coagulation factor VII (Homo sapiens) (UniProt P08709); assay: Inhibition of FVIIa (unknown origin) at 500 uM by chromogenic substrate hydrolysis assay
T2 sequence (whole entry): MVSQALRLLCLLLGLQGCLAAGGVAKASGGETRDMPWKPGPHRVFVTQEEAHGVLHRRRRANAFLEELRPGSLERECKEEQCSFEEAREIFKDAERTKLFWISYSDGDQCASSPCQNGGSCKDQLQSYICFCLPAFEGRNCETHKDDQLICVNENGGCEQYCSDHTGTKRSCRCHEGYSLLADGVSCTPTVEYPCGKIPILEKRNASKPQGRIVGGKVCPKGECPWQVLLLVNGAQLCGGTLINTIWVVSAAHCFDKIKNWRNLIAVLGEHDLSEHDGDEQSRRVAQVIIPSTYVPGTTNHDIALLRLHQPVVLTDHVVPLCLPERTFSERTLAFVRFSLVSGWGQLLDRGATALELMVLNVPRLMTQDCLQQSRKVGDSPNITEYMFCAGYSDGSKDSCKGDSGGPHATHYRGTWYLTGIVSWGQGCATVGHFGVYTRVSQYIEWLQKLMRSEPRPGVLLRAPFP

[5] = target: Chymotrypsinogen A (Bos taurus) (UniProt P00766); assay: Inhibition of bovine alpha-chymotrypsin at 500 uM by chromogenic substrate hydrolysis assay
[6] = species: Bos taurus; assay: Inhibition of bovine trypsin using S-2222 as chromogenic substrate at 500 uM by chromogenic substrate hydrolysis assay
[7] = species: Homo sapiens; assay: Selectivity for inhibition of human FXIa over human FIXa
[8] = Selectivity for inhibition of human FXIa over bovine alpha-chymotrypsin
[9] = target: Prothrombin (Homo sapiens) (UniProt P00734); assay: Inhibition of human thrombin at 500 uM by chromogenic substrate hydrolysis assay
[10] = target: Coagulation factor X (Homo sapiens) (UniProt P00742); assay: Inhibition of human FXa using methoxycarbonyl-D-cyclohexylglycyl-Gly-Arg-p-nitroanilide as substrate at 500 uM by chromogenic substrate hydrolysis assay
[11] = species: Homo sapiens; assay: Selectivity for inhibition of human FXIa over human thrombin
[12] = target: T1, Coagulation factor XI; assay: Inhibition of human FXIa using S-2366 as chromogenic substrate preincubated with enzyme for 10 mins followed by substrate addition by spectrophotometric analysis
[13] = target: Coagulation factor IX (Homo sapiens) (UniProt P00740); assay: Inhibition of human FIXa at 500 uM by chromogenic substrate hydrolysis assay
[14] = species: Homo sapiens; assay: Selectivity for inhibition of human FXIa over human FXa
[15] = species: Homo sapiens; assay: Selectivity for inhibition of human FXIa over Kallikrein in human plasma; format: cell-free
[16] = target: Plasma kallikrein (Homo sapiens) (UniProt P03952); assay: Inhibition of Kallikrein in human plasma at 500 uM by chromogenic substrate hydrolysis assay; format: cell-free
Chain of Plasma kallikrein (Homo sapiens) (P03952 20-390 limits assumed): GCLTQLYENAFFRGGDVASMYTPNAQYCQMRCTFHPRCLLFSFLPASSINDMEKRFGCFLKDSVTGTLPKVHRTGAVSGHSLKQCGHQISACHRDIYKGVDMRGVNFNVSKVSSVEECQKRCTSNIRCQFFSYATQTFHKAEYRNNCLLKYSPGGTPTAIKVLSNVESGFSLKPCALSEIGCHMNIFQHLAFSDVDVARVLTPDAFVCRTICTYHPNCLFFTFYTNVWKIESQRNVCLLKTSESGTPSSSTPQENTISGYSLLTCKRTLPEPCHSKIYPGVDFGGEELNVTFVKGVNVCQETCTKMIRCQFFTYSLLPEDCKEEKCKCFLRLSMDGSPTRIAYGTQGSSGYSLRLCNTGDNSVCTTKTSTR
Chain of Plasma kallikrein (Homo sapiens) (P03952 391-638 limits assumed): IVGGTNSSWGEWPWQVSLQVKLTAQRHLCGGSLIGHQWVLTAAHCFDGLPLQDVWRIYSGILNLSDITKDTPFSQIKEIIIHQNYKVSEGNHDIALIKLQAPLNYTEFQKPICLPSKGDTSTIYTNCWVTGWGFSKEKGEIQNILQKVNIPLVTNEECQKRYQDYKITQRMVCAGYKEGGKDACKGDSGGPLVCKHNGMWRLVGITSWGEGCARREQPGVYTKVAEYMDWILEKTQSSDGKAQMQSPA

T1 sequence (P03951 19-387 limits assumed): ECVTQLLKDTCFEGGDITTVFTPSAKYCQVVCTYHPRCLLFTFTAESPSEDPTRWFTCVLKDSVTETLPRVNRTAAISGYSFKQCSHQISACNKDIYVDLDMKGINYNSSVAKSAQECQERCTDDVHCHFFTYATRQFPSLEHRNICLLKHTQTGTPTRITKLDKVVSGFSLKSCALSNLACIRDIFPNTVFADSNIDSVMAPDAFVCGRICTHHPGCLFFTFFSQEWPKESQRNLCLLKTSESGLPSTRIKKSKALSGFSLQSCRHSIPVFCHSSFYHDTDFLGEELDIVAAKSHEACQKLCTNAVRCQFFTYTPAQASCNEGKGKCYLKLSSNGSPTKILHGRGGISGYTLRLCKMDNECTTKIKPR
T1 sequence (P03951 388-625 limits assumed): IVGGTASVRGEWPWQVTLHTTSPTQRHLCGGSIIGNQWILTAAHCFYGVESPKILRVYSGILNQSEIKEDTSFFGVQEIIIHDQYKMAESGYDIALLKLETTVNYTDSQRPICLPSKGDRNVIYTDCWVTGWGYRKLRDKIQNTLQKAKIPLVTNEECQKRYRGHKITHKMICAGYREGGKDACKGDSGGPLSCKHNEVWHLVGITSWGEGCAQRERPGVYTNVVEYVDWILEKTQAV
Chain of Coagulation factor IX (Homo sapiens) (P00740 47-191 limits assumed): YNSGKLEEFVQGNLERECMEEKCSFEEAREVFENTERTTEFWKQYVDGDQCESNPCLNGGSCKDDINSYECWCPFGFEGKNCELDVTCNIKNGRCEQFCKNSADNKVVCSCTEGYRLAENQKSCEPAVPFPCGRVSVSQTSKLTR
Chain of Coagulation factor IX (Homo sapiens) (P00740 227-461 limits assumed): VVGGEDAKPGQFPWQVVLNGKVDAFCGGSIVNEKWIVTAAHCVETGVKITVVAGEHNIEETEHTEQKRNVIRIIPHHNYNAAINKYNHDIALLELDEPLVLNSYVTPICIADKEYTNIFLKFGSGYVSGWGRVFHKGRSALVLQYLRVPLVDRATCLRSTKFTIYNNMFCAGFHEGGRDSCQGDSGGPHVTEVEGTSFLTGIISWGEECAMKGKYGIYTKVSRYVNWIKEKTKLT
Chain of Coagulation factor X (Homo sapiens) (P00742 41-179 limits assumed): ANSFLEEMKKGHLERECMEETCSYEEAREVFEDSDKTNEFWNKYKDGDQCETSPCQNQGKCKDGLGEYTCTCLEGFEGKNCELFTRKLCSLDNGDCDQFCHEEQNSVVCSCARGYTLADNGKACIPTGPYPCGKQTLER
Chain of Coagulation factor X (Homo sapiens) (P00742 235-488 limits assumed): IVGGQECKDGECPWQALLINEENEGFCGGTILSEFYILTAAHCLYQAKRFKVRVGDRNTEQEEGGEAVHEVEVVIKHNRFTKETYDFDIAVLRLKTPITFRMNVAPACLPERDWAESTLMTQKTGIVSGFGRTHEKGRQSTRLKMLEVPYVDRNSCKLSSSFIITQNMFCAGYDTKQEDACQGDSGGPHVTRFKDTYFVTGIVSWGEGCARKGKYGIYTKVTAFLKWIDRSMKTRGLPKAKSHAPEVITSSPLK

SMILES	Selectivity ratio [1]	Selectivity ratio [2]	inhibition [3]	Selectivity ratio [7]	Selectivity ratio [8]	Selectivity ratio [11]	Selectivity ratio [14]	Selectivity ratio [15]	inhibition [4]	inhibition [5]	inhibition [6]	inhibition [9]	inhibition [10]	IC50 [12]	inhibition [13]	inhibition [16]
O=c1c2ccccc2nc(-c2ccc(OS(=O)(=O)O)cc2)n1CCCCCCCCCCn1cc(Cn2c(-c3ccc(OS(=O)(=O)O)cc3)nc3ccccc3c2=O)nn1	> 63	> 63	112%	> 63	> 63	> 63	> 63	> 63	inactive	inactive	inactive	inactive	inactive	22 µM	inactive	inactive
O=c1c2ccccc2nc(-c2ccc(OS(=O)(=O)O)cc2)n1Cc1ccccc1Cn1c(-c2ccc(OS(=O)(=O)O)cc2)nc2ccccc2c1=O	> 63	> 63	87%	> 63	> 63	> 63	> 63	> 63	inactive	inactive	inactive	inactive	inactive	57 µM	inactive	inactive
O=c1c(OS(=O)(=O)O)c(-c2ccc(OS(=O)(=O)O)c(OS(=O)(=O)O)c2)oc2cc(OS(=O)(=O)O)cc(OCc3cn(CCCCCCCCCn4c(-c5ccc(OS(=O)(=O)O)cc5)nc5ccccc5c4=O)nn3)c12	–	–	–	–	–	–	–	–	inactive	inactive	inactive	inactive	inactive	37 µM	inactive	inactive
O=c1c2ccccc2nc(-c2ccc(OS(=O)(=O)O)cc2)n1CCCCCCCCCn1cc(Cn2c(-c3ccc(OS(=O)(=O)O)cc3)nc3ccccc3c2=O)nn1	> 63	> 63	100%	> 63	> 63	> 63	> 63	> 63	inactive	inactive	inactive	inactive	inactive	34 µM	inactive	inactive
O=c1c(OS(=O)(=O)O)c(-c2ccc(OS(=O)(=O)O)c(OS(=O)(=O)O)c2)oc2cc(OS(=O)(=O)O)cc(OCc3cn(CCCCCCCCn4c(-c5ccc(OS(=O)(=O)O)cc5)nc5ccccc5c4=O)nn3)c12	–	–	–	–	–	–	–	–	inactive	inactive	inactive	inactive	inactive	133 µM	inactive	inactive
O=c1c2ccccc2nc(-c2ccc(OS(=O)(=O)O)cc2)n1CCCCCCCCCCCn1cc(Cn2c(-c3ccc(OS(=O)(=O)O)cc3)nc3ccccc3c2=O)nn1	> 63	> 63	98%	> 63	> 63	> 63	> 63	> 63	inactive	inactive	inactive	inactive	inactive	30 µM	inactive	inactive
O=c1c(OS(=O)(=O)O)c(-c2ccc(OS(=O)(=O)O)c(OS(=O)(=O)O)c2)oc2cc(OS(=O)(=O)O)cc(OCc3cn(CCCCCCCCCCn4c(-c5ccc(OS(=O)(=O)O)cc5)nc5ccccc5c4=O)nn3)c12	–	–	–	–	–	–	–	–	inactive	inactive	inactive	inactive	inactive	51 µM	inactive	inactive
O=c1c(OS(=O)(=O)O)c(-c2ccc(OS(=O)(=O)O)c(OS(=O)(=O)O)c2)oc2cc(OS(=O)(=O)O)cc(OCc3cn(CCCCCCCn4c(-c5ccc(OS(=O)(=O)O)cc5)nc5ccccc5c4=O)nn3)c12	–	–	–	–	–	–	–	–	inactive	inactive	inactive	inactive	inactive	139 µM	inactive	inactive

More lines, main results first:

Selectivity ratio [1]	Selectivity ratio [2]	inhibition [3]	Selectivity ratio [7]	Selectivity ratio [8]	Selectivity ratio [11]	Selectivity ratio [14]	Selectivity ratio [15]	SMILES	inhibition [4]	inhibition [5]	inhibition [6]	inhibition [9]	inhibition [10]	IC50 [12]	inhibition [13]	inhibition [16]
> 63	> 63	96%	> 63	> 63	> 63	> 63	> 63	O=c1c2ccccc2nc(-c2cccc(OS(=O)(=O)O)c2)n1CCCCCn1c(-c2cccc(OS(=O)(=O)O)c2)nc2ccccc2c1=O	inactive	inactive	inactive	inactive	inactive	89 µM	inactive	inactive
> 63	> 63	92%	> 63	> 63	> 63	> 63	> 63	O=c1c2ccccc2nc(-c2ccc(OS(=O)(=O)O)cc2)n1CCCCCn1c(-c2ccc(OS(=O)(=O)O)cc2)nc2ccccc2c1=O	inactive	inactive	inactive	inactive	inactive	49 µM	inactive	inactive
> 63	> 63	96%	> 63	> 63	> 63	> 63	> 63	O=c1c2ccccc2nc(-c2ccc(OS(=O)(=O)O)cc2)n1CCCCCCCn1c(-c2ccc(OS(=O)(=O)O)cc2)nc2ccccc2c1=O	inactive	inactive	inactive	inactive	inactive	23 µM	inactive	inactive
> 63	> 63	96%	> 63	> 63	> 63	> 63	> 63	O=c1c2ccccc2nc(-c2cccc(OS(=O)(=O)O)c2)n1CCCCCCn1c(-c2cccc(OS(=O)(=O)O)c2)nc2ccccc2c1=O	inactive	inactive	inactive	inactive	inactive	53 µM	inactive	inactive
> 63	> 63	96%	> 63	> 63	> 63	> 63	> 63	O=c1c2ccccc2nc(-c2ccc(OS(=O)(=O)O)cc2)n1Cc1cccc(Cn2c(-c3ccc(OS(=O)(=O)O)cc3)nc3ccccc3c2=O)c1	inactive	inactive	inactive	inactive	inactive	76 µM	inactive	inactive
> 63	> 63	100%	> 63	> 63	> 63	> 63	> 63	O=c1c2ccccc2nc(-c2cccc(OS(=O)(=O)O)c2)n1Cc1ccc(Cn2c(-c3cccc(OS(=O)(=O)O)c3)nc3ccccc3c2=O)cc1	inactive	inactive	inactive	inactive	inactive	248 µM	inactive	inactive
